Activity calls are given as the source filed them. The calls are words filed in the database; no cut-off is given here.
Tests used:
SK-OV-3 [1] = experiment: Antiproliferative activity against human SKOV3 cells at 10 uM after 72 hrs by MTS assay; format: functional; details: SK-OV-3, 72 h
How it was run: (§1)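 Cells grown under 5% CO2: KB and HepG2 in DMEM with 10% FCS, penicillin, streptomycin and fungizone; HCT116, HT29, HCT15, MCF7, MCF7R, SK-OV3, PC-3, A549, HL60, K562 and SF268 in RPMI. Cells were plated in 96-well plates and dosed 24 h later from DMSO stocks (controls 1% DMSO final). After 72 h, MTS was added for 3 h at 37 °C and absorbance read at 490 nm. Inhibition = (1 − OD treated/OD control)×100, in triplicate.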

SF-268 [2] = experiment: Antiproliferative activity against human SF268 cells at 1 uM after 72 hrs by MTS assay; format: functional; details: SF-268, 72 h; how it was run: as §1
HepG2 [3] = experiment: Antiproliferative activity against human HepG2 cells at 10 uM after 72 hrs by MTS assay; format: functional; details: HepG2, 72 h; how it was run: as §1
HL-60 [4] = experiment: Antiproliferative activity against human HL60 cells at 10 uM after 72 hrs by MTS assay; format: functional; details: HL-60, 72 h; how it was run: as §1
A549 [5] = experiment: Antiproliferative activity against human A549 cells at 10 uM after 72 hrs by MTS assay; format: functional; details: A549, 72 h; how it was run: as §1
MCF7 [6] = experiment: Antiproliferative activity against human MCF7 cells at 1 uM after 72 hrs by MTS assay; format: functional; details: MCF7, 72 h; how it was run: as §1
K562 [7] = experiment: Antiproliferative activity against human K562 cells at 1 uM after 72 hrs by MTS assay; format: functional; details: K562, 72 h; how it was run: as §1
[8] = Induction of iron chelating activity by calcein fluorescence assay; format: physicochemical
How it was run: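 Cell-free calcein assay in 20 mM HEPES, 150 mM NaCl, pH 7.3, at 20 °C with orbital stirring. Calcein was quenched with iron(III) for 6 h to maximal quenching. Fluorescence recovery (ex 485/em 520 nm) was followed for 1 h at various chelator concentrations, and the initial dequenching rate was derived from the kinetics. Three independent experiments.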

HepG2 [9] = experiment: Antiproliferative activity against human HepG2 cells at 1 uM after 72 hrs by MTS assay; format: functional; details: HepG2, 72 h; how it was run: as §1
HT-29 [10] = experiment: Antiproliferative activity against human HT-29 cells at 10 uM after 72 hrs by MTS assay; format: functional; details: HT-29, 72 h; how it was run: as §1
MCF7 [11] = experiment: Antiproliferative activity against doxorubicin-resistant human MCF7 cells at 1 uM after 72 hrs by MTS assay; format: functional; details: MCF7, 72 h; how it was run: as §1
MCF7 [12] = experiment: Antiproliferative activity against human MCF7 cells at 10 uM after 72 hrs by MTS assay; format: functional; details: MCF7, 72 h; how it was run: as §1
HCT-116 [13] = experiment: Antiproliferative activity against human HCT116 cells at 1 uM after 72 hrs by MTS assay; format: functional; details: HCT-116, 72 h; how it was run: as §1
HCT-15 [14] = experiment: Antiproliferative activity against human HCT15 cells at 10 uM after 72 hrs by MTS assay; format: functional; details: HCT-15, 72 h; how it was run: as §1
MCF7 [15] = experiment: Antiproliferative activity against doxorubicin-resistant human MCF7 cells at 10 uM after 72 hrs by MTS assay; format: functional; details: MCF7, 72 h; how it was run: as §1
HL-60 [16] = experiment: Antiproliferative activity against human HL60 cells at 1 uM after 72 hrs by MTS assay; format: functional; details: HL-60, 72 h; how it was run: as §1
KB [17] = experiment: Antiproliferative activity against human KB cells at 1 uM after 72 hrs by MTS assay; format: functional; how it was run: as §1
KB [18] = experiment: Antiproliferative activity against human KB cells at 10 uM after 72 hrs by MTS assay; format: functional; how it was run: as §1
[19] = Antiproliferative activity against human HepaRG cells after 72 hrs by MTT assay; format: functional, cell-based
How it was run: (§2)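 Proliferating HepaRG cells at day 4 (seeded at 2.5×10⁴/cm² in William's E, 10% FCS, insulin, glutamine, hydrocortisone) were exposed for 72 h to a concentration series, with or without added iron(III) as each line states. Viability was read by MTT (0.5 mg/L as printed) for 3 h in serum-free medium, DMSO-solubilized formazan at 535 nm, expressed as % of control SDH activity.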

A549 [20] = experiment: Antiproliferative activity against human A549 cells at 1 uM after 72 hrs by MTS assay; format: functional; details: A549, 72 h; how it was run: as §1
SF-268 [21] = experiment: Antiproliferative activity against human SF268 cells at 10 uM after 72 hrs by MTS assay; format: functional; details: SF-268, 72 h; how it was run: as §1
HT-29 [22] = experiment: Antiproliferative activity against human HT-29 cells at 1 uM after 72 hrs by MTS assay; format: functional; details: HT-29, 72 h; how it was run: as §1
SK-OV-3 [23] = experiment: Antiproliferative activity against human SKOV3 cells at 1 uM after 72 hrs by MTS assay; format: functional; details: SK-OV-3, 72 h; how it was run: as §1
[24] = Antiproliferative activity against human HepaRG cells after 72 hrs by MTT assay in presence of iron(3); format: functional, cell-based; how it was run: as §2
PC-3 [25] = experiment: Antiproliferative activity against human PC3 cells at 1 uM after 72 hrs by MTS assay; format: functional; details: PC-3, 72 h; how it was run: as §1
K562 [26] = experiment: Antiproliferative activity against human K562 cells at 10 uM after 72 hrs by MTS assay; format: functional; details: K562, 72 h; how it was run: as §1
PC-3 [27] = experiment: Antiproliferative activity against human PC3 cells at 10 uM after 72 hrs by MTS assay; format: functional; details: PC-3, 72 h; how it was run: as §1
HCT-15 [28] = experiment: Antiproliferative activity against human HCT15 cells at 1 uM after 72 hrs by MTS assay; format: functional; details: HCT-15, 72 h; how it was run: as §1
HCT-116 [29] = experiment: Antiproliferative activity against human HCT116 cells at 10 uM after 72 hrs by MTS assay; format: functional; details: HCT-116, 72 h; how it was run: as §1
Hepatocyte = experiment: Cytoprotective activity in human hepatocytes assessed as inhibition of FeNTA-induced increase in extracellular LDH activity relative to control; format: functional; design: scale not given: the % may be the effect or the level left
HepaRG = experiment: Cytotoxicity against human HepaRG cells assessed as increase in extracellular LDH release at >100 uM after 72 hrs in presence of iron(3); format: functional, cell-based

| Structure (SMILES) | inhibition at 10 µM (SK-OV-3 [1]) [%] | inhibition at 1 µM (SF-268 [2]) [%] | inhibition at 10 µM (HepG2 [3]) [%] | inhibition at 10 µM (HL-60 [4]) [%] | inhibition at 10 µM (A549 [5]) [%] | inhibition at 1 µM (MCF7 [6]) [%] | inhibition at 1 µM (K562 [7]) [%] | inhibition at 1 µM (HepG2 [9]) [%] | inhibition at 10 µM (HT-29 [10]) [%] | inhibition at 1 µM (MCF7 [11]) [%] | inhibition at 10 µM (MCF7 [12]) [%] | inhibition at 1 µM (HCT-116 [13]) [%] | inhibition at 10 µM (HCT-15 [14]) [%] | inhibition at 10 µM (MCF7 [15]) [%] | inhibition at 1 µM (HL-60 [16]) [%] | inhibition at 1 µM (KB [17]) [%] | inhibition at 10 µM (KB [18]) [%] | IC50 [19] [µM] | inhibition at 1 µM (A549 [20]) [%] | inhibition at 10 µM (SF-268 [21]) [%] | other results |
| --- | --- | --- | --- | --- | --- | --- | --- | --- | --- | --- | --- | --- | --- | --- | --- | --- | --- | --- | --- | --- | --- |
| COC(=O)c1ccc(O)c(-c2nc(C(=S)NCCOCCOCCNC(=S)c3csc(-c4cc(C(=O)OC)ccc4O)n3)cs2)c1 | 45 | 0 | 43 | 52 | 98 | 0 | 1 | 0 | 3 | 0 | 10 | 6 | 42 | 64 | 0 | 5 | 58 | 42 | 8 | 62 | IC50 [8]: 0.5 µM; inhibition at 1 µM (HT-29 [22]): 0%; inhibition at 1 µM (SK-OV-3 [23]): 10%; IC50 [24]: 50 µM; inhibition at 1 µM (PC-3 [25]): 10%; inhibition at 10 µM (K562 [26]): 53%; inhibition at 10 µM (PC-3 [27]): 54%; inhibition at 1 µM (HCT-15 [28]): 1%; inhibition at 10 µM (HCT-116 [29]): 69% |
| CC(=O)N(O)CCCCCNC(=O)CCC(=O)N(O)CCCCCNC(=O)CCC(=O)N(O)CCCCCN [DEFEROXAMINE] | 52 | 0 | 0 | 0 | 50 | 0 | 0 | 0 | 42 | 0 | 0 | 0 | 46 | 9 | 0 | 0 | 16 | 50 | 2 | 33 | IC50 [8]: 4.4 µM; Activity (Hepatocyte): 162%; inhibition at 1 µM (HT-29 [22]): 0%; inhibition at 1 µM (SK-OV-3 [23]): 5%; IC50 [24]: 70 µM; inhibition at 1 µM (PC-3 [25]): 1%; inhibition at 10 µM (K562 [26]): 0%; inhibition at 10 µM (PC-3 [27]): 44%; inhibition at 1 µM (HCT-15 [28]): 0%; inhibition at 10 µM (HCT-116 [29]): 20% |
| O=C(O)c1ccc(O)c(-c2nc(C(=O)NCCOCCOCCNC(=O)c3csc(-c4cc(C(=O)O)ccc4O)n3)cs2)c1 | 7 | 0 | 0 | 0 | 0 | 0 | 0 | 0 | 1 | 0 | 0 | 0 | 0 | 2 | 0 | 0 | 2 | 120 | 1 | 0 | Activity (HepaRG): Active; Activity (Hepatocyte): 179%; inhibition at 1 µM (HT-29 [22]): 0%; inhibition at 1 µM (SK-OV-3 [23]): 4%; inhibition at 1 µM (PC-3 [25]): 0%; inhibition at 10 µM (K562 [26]): 9%; inhibition at 10 µM (PC-3 [27]): 8%; inhibition at 1 µM (HCT-15 [28]): 0%; inhibition at 10 µM (HCT-116 [29]): 0% |
| COC(=O)c1ccc(O)c(-c2nc(C(=O)NCCOCCOCCNC(=O)c3csc(-c4cc(C(=O)OC)ccc4O)n3)cs2)c1 | 22 | 0 | 26 | 0 | 11 | 0 | 2 | 0 | 4 | 0 | 4 | 0 | 14 | 19 | 0 | 0 | 28 | 64 | 0 | 19 | Activity (HepaRG): Active; IC50 [8]: 1 µM; Activity (Hepatocyte): 148%; inhibition at 1 µM (HT-29 [22]): 0%; inhibition at 1 µM (SK-OV-3 [23]): 10%; IC50 [24]: 78 µM; inhibition at 1 µM (PC-3 [25]): 8%; inhibition at 10 µM (K562 [26]): 10%; inhibition at 10 µM (PC-3 [27]): 37%; inhibition at 1 µM (HCT-15 [28]): 11%; inhibition at 10 µM (HCT-116 [29]): 13% |
| O=C(O)c1ccc(O)c(-c2nc(C(=S)NCCOCCOCCNC(=S)c3csc(-c4cc(C(=O)O)ccc4O)n3)cs2)c1 | 2 | 0 | 0 | 0 | 7 | 0 | 0 | 0 | 0 | 0 | 0 | 0 | 8 | 1 | 0 | 0 | 0 | 114 | 0 | 5 | Activity (HepaRG): Active; IC50 [8]: 0.07 µM; inhibition at 1 µM (HT-29 [22]): 0%; inhibition at 1 µM (SK-OV-3 [23]): 3%; inhibition at 1 µM (PC-3 [25]): 0%; inhibition at 10 µM (K562 [26]): 2%; inhibition at 10 µM (PC-3 [27]): 0%; inhibition at 1 µM (HCT-15 [28]): 0%; inhibition at 10 µM (HCT-116 [29]): 0% |
